According to ChEMBL document CHEMBL4706593, “Induced protein degradation of histone deacetylases 3 (HDAC3) by proteolysis targeting chimera (PROTAC)” (Eur J Med Chem, 2020):
Calls of active or inactive are those of the source. The calls are words filed in the database; no cut-off is given here.

Tests used:
[1] = Down regulation of NFkappaB p65 expression in LPS/IFNgamma-induced mouse RAW264.7 cells at 10 uM incubated for 20 hrs followed by LPS/IFNgamma stimulation and measured after 4 hrs by Western blot analysis; conditions: raw264.7, 24 h
Procedure, shortened: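 RAW264.7 cells treated and NF-κB p65 protein measured by western blot with p65 antibody (1:2500), β-actin loading control, HRP secondary and chemiluminescent detection.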

[2] = Cytotoxicity against mouse RAW264.7 cells assessed as cell survival up to 10 uM measured after 24 hrs by MTS assay relative to control; assay type: cell-based; conditions: read-out: Survival
Procedure, shortened: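 RAW264.7 macrophages (ATCC, passage 5–16) grown in DMEM GlutaMAX with 10% heated FBS at 37 °C, 5% CO2. Cells seeded at 25,000 cells/cm2 and treated the next day in fresh medium with compound up to 10 μM for 24 h at 37 °C. CellTiter 96 AQueous One (MTS) reagent added for 2 h at 37 °C in the dark, absorbance read at 490 nm, expressed as % of control.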

Histone deacetylase 1 = Histone deacetylase 1 (Homo sapiens, UniProt Q13547); test: Inhibition of recombinant human C-terminal His/FLAG-tagged HDAC1 (1 to 482 residues) expressed in Sf9 insect cells using Boc-Lys(epsilon-Ac)-AMC as substrate measured after 90 mins by fluorescence assay
Histone deacetylase 2 = Histone deacetylase 2 (Homo sapiens, UniProt Q92769); test: Inhibition of recombinant human full-length C-terminal FLAG-tagged HDAC2 expressed in baculovirus infected Sf9 insect cells using Boc-Lys(epsilon-Ac)-AMC as substrate measured after 90 mins by fluorescence assay
[3] = biological target: Histone deacetylase 3/Nuclear receptor corepressor 2 (HDAC3/NCoR2) (Homo sapiens, UniProt O15379); test: Inhibition of human recombinant C-terminal His-tagged HDAC3 (1 to 428 residues)/N-terminal GST-tagged NCOR2 (395 to 489 residues) expressed in baculovirus infected Sf9 insect cells using Boc-Lys(epsilon-Ac)-AMC as substrate measured after 90 mins by fluorescence assay
Procedure, shortened: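 Incubated with inhibitor dilutions (in 10% DMSO/buffer) and Boc-Lys(ε-Ac)-AMC, 90 min at 37 °C. Stopped with trypsin plus 200 µM vorinostat, 30 min at 37 °C.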

[4] = biological target: T1, Protein cereblon/Histone deacetylase 1 (Mus musculus) (UniProt O09106+Q8C7D2); test: Protac activity at CRBN/HDAC1 in mouse RAW264.7 cells assessed as induction of HDAC1 degradation at 10 uM by Western blot analysis; assay type: cell-based
Procedure, shortened: (§1)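 RAW264.7 macrophages treated at 10 µM. Cells lysed in ice-cold HEPES/MgCl2/EDTA/0.5% Triton X-100 with protease inhibitors, protein by BCA, 4–12% Bis-Tris SDS-PAGE, PVDF transfer. Probed with HDAC1, HDAC2 or HDAC3 antibodies (1:2000) and β-actin, then HRP secondary and chemiluminescence. Bands quantified by densitometry as fold of untreated control, mean ± SD of 2 independent experiments.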

[5] = biological target: T2, Protein cereblon/Histone deacetylase 2 (Mus musculus) (UniProt P70288+Q8C7D2); test: Protac activity at CRBN/HDAC2 in mouse RAW264.7 cells assessed as induction of HDAC2 degradation at 10 uM by Western blot analysis; assay type: cell-based; procedure, shortened: as §1
[6] = biological target: T3, Protein cereblon/Histone deacetylase 3 (Mus musculus, UniProt O88895+Q8C7D2); test: Protac activity at CRBN/HDAC3 in mouse RAW264.7 cells assessed as induction of HDAC3 degradation measured after 24 hrs by Western blot analysis; assay type: cell-based
T3 sequence (O88895 whole entry): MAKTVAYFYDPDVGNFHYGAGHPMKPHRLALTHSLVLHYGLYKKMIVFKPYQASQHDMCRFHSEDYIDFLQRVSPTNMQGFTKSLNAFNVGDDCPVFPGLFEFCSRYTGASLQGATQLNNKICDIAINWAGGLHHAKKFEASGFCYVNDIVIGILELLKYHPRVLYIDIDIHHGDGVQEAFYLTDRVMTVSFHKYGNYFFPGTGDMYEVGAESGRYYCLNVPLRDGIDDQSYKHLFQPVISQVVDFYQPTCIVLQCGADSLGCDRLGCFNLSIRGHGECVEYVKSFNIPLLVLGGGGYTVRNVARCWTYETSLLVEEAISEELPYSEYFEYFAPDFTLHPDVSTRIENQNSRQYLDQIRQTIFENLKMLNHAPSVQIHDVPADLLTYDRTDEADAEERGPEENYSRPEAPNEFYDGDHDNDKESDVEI
T3 sequence (Q8C7D2 whole entry): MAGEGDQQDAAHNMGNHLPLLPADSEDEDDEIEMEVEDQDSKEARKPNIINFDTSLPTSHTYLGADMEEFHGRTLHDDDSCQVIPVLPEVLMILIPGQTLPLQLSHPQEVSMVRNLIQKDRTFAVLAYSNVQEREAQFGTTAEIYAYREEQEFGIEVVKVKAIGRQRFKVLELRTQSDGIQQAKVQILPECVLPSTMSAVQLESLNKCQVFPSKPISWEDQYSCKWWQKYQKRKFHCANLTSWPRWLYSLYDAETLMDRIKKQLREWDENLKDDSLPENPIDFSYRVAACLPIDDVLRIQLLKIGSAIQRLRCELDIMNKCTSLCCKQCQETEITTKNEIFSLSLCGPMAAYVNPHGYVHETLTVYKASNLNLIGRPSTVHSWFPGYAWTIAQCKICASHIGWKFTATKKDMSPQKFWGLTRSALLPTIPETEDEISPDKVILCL
Procedure, shortened: (§2)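 RAW264.7 cells treated across 0.001–30 µM. Lysates blotted as standard, but membranes blocked in Odyssey buffer and probed with IRDye 680RD anti-mouse and 800CW anti-rabbit secondaries (1:10000). Bands imaged on a fluorescence scanner and quantified to derive DC50 (50% degradation concentration), expressed as percentage of untreated control, mean ± SD of 2–3 independent experiments.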

[7] = biological target: T1, Protein cereblon/Histone deacetylase 1 (Mus musculus); test: Protac activity at CRBN/HDAC1 in mouse RAW264.7 cells assessed as induction of HDAC1 degradation at 0.01 to 10 uM measured after 24 hrs by Western blot analysis; assay type: cell-based; conditions: dose 0.01-10 µM
[8] = biological target: T2, Protein cereblon/Histone deacetylase 2 (Mus musculus); test: Protac activity at CRBN/HDAC2 in mouse RAW264.7 cells assessed as induction of HDAC2 degradation at 0.01 to 10 uM measured after 24 hrs by Western blot analysis; assay type: cell-based; conditions: dose 0.01-10 µM; procedure, shortened: as §2
[9] = biological target: T4, Protein cereblon/Histone deacetylase 3 (Mus musculus) (UniProt O88895+Q8C7D2); test: Protac activity at CRBN/HDAC3 in mouse RAW264.7 cells assessed as induction of HDAC3 degradation at 10 uM measured after 6 to 48 hrs by Western blot analysis; assay type: cell-based; conditions: time 6-48 hrs
Procedure, shortened: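 RAW264.7 macrophages treated for the indicated times. HDAC3 level measured by western blot against β-actin. Bands quantified as fold of untreated control, mean ± SD of 2 independent experiments.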

[10] = biological target: T4, Protein cereblon/Histone deacetylase 3 (Mus musculus); test: Protac activity at CRBN/HDAC3 in mouse RAW264.7 cells assessed as increase of H3K27 acetylation at 10 uM measured after 24 hrs by Western blot analysis; assay type: cell-based
Procedure, shortened: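 RAW264.7 macrophages treated for 24h. H3K27 acetylation measured by western blot with acH3K27 antibody (1:1000), HRP detection. Bands quantified as fold of untreated control, mean ± SD of 2 independent experiments.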

[11] = biological target: T4, Protein cereblon/Histone deacetylase 3 (Mus musculus); test: Protac activity at CRBN/HDAC3 in mouse RAW264.7 cells assessed as induction of HDAC3 degradation at 10 uM measured after 24 hrs in presence of HDAC ligand CI994 by Western blot analysis; assay type: cell-based
Procedure, shortened: (§3)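 RAW264.7 cells pre-treated 1h with pomalidomide or CI994 (competitor), then the PROTAC added for 24h combined treatment. Control cells received competitor alone for 25h. HDAC3 measured by western blot, quantified as fold of untreated control, mean ± SD of 2 independent experiments.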

[12] = biological target: T4, Protein cereblon/Histone deacetylase 3 (Mus musculus); test: Protac activity at CRBN/HDAC3 in mouse RAW264.7 cells assessed as induction of HDAC3 degradation at 10 uM measured after 24 hrs in presence of CRBN ligand pomalidomide by Western blot analysis; assay type: cell-based; procedure, shortened: as §3
[13] = biological target: T4, Protein cereblon/Histone deacetylase 3 (Mus musculus); test: Protac activity at CRBN/HDAC3 in mouse RAW264.7 cells assessed as induction of HDAC3 degradation at 10 uM measured after 24 hrs in presence of proteasome inhibitor bortezomib by Western blot analysis; assay type: cell-based
Procedure, shortened: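 RAW264.7 macrophages treated 24h with bortezomib, the PROTAC, or both together. HDAC3 measured by western blot, quantified as fold of untreated control, mean ± SD of 2 independent experiments.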

RAW264.7 [14] = test: Effect on LPS/IFNgamma-induced IL-10 mRNA expression in mouse RAW264.7 cells at 1 uM incubated for 20 hrs followed by LPS/IFNgamma stimulation and measured after 4 hrs by RT-qPCR analysis; assay type: functional, cell-based; conditions: time 24.0 hrs
Procedure, shortened: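 RAW264.7 macrophages treated for 24h, with LPS/IFNγ stimulation during the final 4h. Vehicle cells received a proportional DMSO dilution. Total RNA isolated from DPBS-washed cells and IL-10 transcription measured by RT-qPCR. Mean ± SD of 2–3 independent experiments.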

[15] = biological target: T4, Protein cereblon/Histone deacetylase 3 (Mus musculus); test: Protac activity at CRBN/HDAC3 in mouse RAW264.7 cells assessed as induction of HDAC3 degradation at 10 uM by Western blot analysis; assay type: cell-based; procedure, shortened: as §1
RAW264.7 [16] = test: Cytotoxicity against mouse RAW264.7 cells assessed as reduction in cell proliferation at 3 uM measured after 24 hrs by MTS assay relative to control; assay type: cell-based; set-up: scale not given: the % may be the effect or the level left; conditions: raw264.7, 24 h
Procedure, shortened: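 RAW264.7 cells (passage 5–16, DMEM GlutaMAX with 10% heated FBS, 37 °C, 5% CO2) seeded at 25,000 cells/cm2. Next day, medium swapped for fresh medium containing compound. After 24h, CellTiter 96 AQueous One (MTS) added, 2h at 37 °C in dark. Absorbance read at 490 nm and expressed as % of control.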

[17] = biological target: T4, Protein cereblon/Histone deacetylase 3 (Mus musculus); test: Protac activity at CRBN/HDAC3 in mouse RAW264.7 cells assessed as induction of HDAC3 degradation at 10 to 100 uM measured after 24 hrs by Western blot analysis; assay type: cell-based; conditions: dose 10-100 µM
Procedure, shortened: (§4)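 RAW264.7 macrophages exposed to 1–100 µM for HDAC1/2/3 level assessment. Protein read by western blot: lysis, BCA, Bis-Tris SDS-PAGE, PVDF, overnight 4 °C primary antibodies (HDAC1, 2, 3 at 1:2000; β-actin 1:10000), HRP secondaries, chemiluminescence.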

[18] = biological target: T1, Protein cereblon/Histone deacetylase 1 (Mus musculus); test: Protac activity at CRBN/HDAC1 in mouse RAW264.7 cells assessed as induction of HDAC1 degradation at 30 to 100 uM measured after 24 hrs by Western blot analysis; assay type: cell-based; conditions: dose 30-100 µM; procedure, shortened: as §4
[19] = biological target: T2, Protein cereblon/Histone deacetylase 2 (Mus musculus); test: Protac activity at CRBN/HDAC2 in mouse RAW264.7 cells assessed as induction of HDAC2 degradation at 100 uM measured after 24 hrs by Western blot analysis; assay type: cell-based; procedure, shortened: as §4
[20] = biological target: Protein cereblon/Histone deacetylase 3 (Homo sapiens) (UniProt O15379+Q96SW2); test: Protac activity at CRBN/HDAC3 in human A549 cells assessed as induction of HDAC3 degradation up to 50 uM by Western blot analysis; assay type: cell-based; conditions: dose microM <=50
Protein cereblon/Histone deacetylase 3 (Homo sapiens), sequence (O15379 whole entry, looked up): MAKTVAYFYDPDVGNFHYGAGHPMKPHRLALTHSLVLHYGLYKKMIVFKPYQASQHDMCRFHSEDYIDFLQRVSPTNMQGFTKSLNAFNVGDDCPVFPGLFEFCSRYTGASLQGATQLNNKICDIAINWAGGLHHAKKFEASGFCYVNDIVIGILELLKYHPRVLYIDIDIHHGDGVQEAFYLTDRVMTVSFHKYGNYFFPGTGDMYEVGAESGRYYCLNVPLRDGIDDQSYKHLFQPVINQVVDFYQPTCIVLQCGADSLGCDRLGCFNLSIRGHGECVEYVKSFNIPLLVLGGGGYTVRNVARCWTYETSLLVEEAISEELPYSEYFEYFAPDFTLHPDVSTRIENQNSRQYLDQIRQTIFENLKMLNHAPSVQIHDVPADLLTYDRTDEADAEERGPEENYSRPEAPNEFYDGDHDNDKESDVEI
Protein cereblon/Histone deacetylase 3 (Homo sapiens), sequence (Q96SW2 whole entry, looked up): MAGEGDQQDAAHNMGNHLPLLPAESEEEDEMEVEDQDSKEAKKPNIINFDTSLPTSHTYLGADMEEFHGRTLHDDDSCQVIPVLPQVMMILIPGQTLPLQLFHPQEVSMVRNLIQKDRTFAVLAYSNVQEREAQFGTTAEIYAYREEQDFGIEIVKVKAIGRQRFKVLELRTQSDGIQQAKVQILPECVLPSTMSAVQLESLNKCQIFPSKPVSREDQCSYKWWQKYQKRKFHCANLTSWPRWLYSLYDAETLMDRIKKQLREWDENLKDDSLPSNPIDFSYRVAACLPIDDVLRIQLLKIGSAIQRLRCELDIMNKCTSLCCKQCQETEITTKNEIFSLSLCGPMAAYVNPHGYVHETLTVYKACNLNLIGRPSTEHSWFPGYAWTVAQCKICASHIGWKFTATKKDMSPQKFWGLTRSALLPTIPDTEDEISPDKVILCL

Histone deacetylase 1, sequence (Q13547 whole entry, the tested form may be a part): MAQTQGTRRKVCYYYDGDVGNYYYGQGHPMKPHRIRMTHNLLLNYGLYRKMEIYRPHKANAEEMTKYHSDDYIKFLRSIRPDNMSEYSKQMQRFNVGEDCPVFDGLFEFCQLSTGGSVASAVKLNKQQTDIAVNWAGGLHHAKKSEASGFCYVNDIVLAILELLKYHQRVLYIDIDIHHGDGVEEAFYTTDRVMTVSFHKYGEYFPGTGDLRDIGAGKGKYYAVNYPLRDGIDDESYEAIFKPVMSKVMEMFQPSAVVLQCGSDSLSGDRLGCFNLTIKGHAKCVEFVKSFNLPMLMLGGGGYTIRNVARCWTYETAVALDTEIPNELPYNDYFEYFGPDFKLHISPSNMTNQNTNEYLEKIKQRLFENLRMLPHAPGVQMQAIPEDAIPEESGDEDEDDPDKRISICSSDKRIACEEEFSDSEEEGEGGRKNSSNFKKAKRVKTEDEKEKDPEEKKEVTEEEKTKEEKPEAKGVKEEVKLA
Histone deacetylase 2, sequence (Q92769 whole entry, the tested form may be a part): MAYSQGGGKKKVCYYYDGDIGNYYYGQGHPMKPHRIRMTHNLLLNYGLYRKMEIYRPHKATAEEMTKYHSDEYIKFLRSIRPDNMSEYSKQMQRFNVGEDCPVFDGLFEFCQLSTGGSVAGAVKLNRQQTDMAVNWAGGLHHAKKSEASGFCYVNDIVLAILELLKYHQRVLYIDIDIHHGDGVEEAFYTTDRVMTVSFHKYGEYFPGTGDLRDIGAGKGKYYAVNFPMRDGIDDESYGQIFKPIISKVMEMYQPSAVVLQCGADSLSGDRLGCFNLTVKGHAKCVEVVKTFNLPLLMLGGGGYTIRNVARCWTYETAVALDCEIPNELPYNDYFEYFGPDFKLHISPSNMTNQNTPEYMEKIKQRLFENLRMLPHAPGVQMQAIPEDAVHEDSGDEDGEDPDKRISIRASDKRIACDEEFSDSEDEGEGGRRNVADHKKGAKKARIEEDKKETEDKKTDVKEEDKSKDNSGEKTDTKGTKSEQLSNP
Histone deacetylase 3/Nuclear receptor corepressor 2 (HDAC3/NCoR2), sequence (O15379 whole entry, the tested form may be a part): as the sequence (O15379 whole entry, looked up) above
Histone deacetylase 3/Nuclear receptor corepressor 2 (HDAC3/NCoR2), sequence (Q9Y618 whole entry, further chain, the tested form may be a part): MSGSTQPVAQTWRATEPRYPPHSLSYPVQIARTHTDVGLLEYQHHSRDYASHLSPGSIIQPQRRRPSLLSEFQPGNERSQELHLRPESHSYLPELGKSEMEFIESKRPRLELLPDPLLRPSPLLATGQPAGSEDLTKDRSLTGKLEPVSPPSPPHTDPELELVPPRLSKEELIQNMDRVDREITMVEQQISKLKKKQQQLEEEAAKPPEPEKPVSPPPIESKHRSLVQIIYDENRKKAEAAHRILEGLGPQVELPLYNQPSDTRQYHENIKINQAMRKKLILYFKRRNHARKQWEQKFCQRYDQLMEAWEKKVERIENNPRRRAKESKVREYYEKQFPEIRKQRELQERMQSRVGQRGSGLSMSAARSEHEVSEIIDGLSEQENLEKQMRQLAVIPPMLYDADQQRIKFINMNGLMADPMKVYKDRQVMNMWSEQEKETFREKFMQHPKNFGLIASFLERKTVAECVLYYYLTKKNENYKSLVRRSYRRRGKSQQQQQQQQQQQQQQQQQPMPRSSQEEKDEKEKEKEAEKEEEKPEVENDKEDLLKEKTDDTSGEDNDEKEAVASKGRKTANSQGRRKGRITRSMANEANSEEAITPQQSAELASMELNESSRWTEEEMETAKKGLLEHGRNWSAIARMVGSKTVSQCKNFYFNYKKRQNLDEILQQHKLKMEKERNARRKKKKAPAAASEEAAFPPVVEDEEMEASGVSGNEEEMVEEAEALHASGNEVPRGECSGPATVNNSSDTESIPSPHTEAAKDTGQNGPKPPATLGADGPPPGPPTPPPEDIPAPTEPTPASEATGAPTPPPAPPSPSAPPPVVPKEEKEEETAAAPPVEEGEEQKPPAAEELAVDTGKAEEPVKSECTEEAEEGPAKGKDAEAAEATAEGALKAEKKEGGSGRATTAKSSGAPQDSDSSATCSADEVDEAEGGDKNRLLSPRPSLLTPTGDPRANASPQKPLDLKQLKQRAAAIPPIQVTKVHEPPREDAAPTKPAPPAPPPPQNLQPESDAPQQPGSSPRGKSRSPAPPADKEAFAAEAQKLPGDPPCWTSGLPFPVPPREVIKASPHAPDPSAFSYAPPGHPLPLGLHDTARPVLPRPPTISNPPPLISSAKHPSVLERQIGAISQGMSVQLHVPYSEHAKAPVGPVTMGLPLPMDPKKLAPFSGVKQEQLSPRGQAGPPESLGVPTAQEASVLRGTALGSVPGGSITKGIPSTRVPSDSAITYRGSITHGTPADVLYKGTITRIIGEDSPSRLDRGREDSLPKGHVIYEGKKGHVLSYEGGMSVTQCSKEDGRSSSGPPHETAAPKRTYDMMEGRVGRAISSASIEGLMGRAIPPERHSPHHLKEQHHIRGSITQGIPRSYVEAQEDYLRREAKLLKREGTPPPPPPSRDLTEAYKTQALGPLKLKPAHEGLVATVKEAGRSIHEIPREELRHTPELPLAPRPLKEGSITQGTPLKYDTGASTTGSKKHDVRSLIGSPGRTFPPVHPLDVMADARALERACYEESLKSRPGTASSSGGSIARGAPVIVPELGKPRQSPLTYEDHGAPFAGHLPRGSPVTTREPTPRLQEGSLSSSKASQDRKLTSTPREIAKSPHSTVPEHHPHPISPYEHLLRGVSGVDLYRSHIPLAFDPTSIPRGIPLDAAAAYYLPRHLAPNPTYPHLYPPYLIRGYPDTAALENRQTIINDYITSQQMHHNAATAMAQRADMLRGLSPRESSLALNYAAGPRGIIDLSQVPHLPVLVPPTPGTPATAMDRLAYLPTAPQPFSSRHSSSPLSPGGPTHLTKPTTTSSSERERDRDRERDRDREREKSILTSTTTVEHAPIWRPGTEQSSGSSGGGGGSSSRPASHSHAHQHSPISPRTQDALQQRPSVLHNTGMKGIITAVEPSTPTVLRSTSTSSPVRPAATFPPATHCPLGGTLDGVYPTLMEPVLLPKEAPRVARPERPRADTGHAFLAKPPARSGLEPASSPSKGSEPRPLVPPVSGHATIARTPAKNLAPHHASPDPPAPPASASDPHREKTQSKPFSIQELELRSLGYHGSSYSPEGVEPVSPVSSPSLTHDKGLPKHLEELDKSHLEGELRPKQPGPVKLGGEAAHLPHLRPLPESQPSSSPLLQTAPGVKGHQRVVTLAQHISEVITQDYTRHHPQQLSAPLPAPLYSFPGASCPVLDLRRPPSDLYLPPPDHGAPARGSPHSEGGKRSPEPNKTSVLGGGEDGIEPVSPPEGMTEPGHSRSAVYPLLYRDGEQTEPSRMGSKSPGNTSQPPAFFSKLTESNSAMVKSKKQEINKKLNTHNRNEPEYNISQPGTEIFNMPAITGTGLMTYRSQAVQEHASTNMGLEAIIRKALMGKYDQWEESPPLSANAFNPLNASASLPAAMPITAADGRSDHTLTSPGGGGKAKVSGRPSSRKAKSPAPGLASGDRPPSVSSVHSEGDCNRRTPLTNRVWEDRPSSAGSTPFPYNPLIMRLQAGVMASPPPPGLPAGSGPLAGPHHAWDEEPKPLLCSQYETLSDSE
T2 sequence (P70288 whole entry, looked up, one chain of several): as the sequence (Q92769 whole entry, the tested form may be a part) above, with V289A, T477P, T480A counted along it
T1 sequence (O09106 whole entry, looked up, one chain of several): as the sequence (Q13547 whole entry, the tested form may be a part) above, with R8K, D399E, E424D counted along it

SMILES | Activity [1] | viability at 24 h [2] [%] | IC50 (Histone deacetylase 1) [nM] | IC50 (Histone deacetylase 2) [nM] | IC50 [3] [nM] | Activity [4] | Activity [15] | other results
O=C1CCC(N2C(=O)c3ccccc3C2=O)C(=O)N1 (stereo not given) [THALIDOMIDE] | Toxic | – | – | – | – | – | – | –
Nc1ccccc1NC(=O)c1ccc(NC(=O)CCCCCNc2cccc3c2C(=O)N(C2CCC(=O)NC2=O)C3=O)cc1 (stereo not given) | – | > 80 | 220 | 970 | 540 | inactive | – | Activity [5]: Active
Nc1cccc2c1C(=O)N(C1CCC(=O)NC1=O)C2=O (stereo not given) [POMALIDOMIDE] | Toxic | – | – | – | – | – | – | –
Nc1cc(F)ccc1NC(=O)c1ccc(NC(=O)CCCCNC(=O)CNc2cccc3c2C(=O)N(C2CCC(=O)NC2=O)C3=O)cc1 (stereo not given) | Toxic | – | 3600 | 4200 | 1100 | – | – | DC50 [6]: 320 nM; Activity [7]: inactive; Activity [8]: inactive; Activity [9]: Active; Activity [10]: Active; Activity [11]: inactive; Activity [12]: inactive; Activity [13]: inactive; Activity (RAW264.7 [14]): inactive
Nc1ccccc1NC(=O)c1ccc(NC(=O)CCCNc2cccc3c2C(=O)N(C2CCC(=O)NC2=O)C3=O)cc1 (stereo not given) | – | > 80 | 360 | 1200 | 870 | inactive | Active | –
CC(=O)Nc1ccc(C(=O)Nc2ccccc2N)cc1 [TACEDINALINE] | – | – | – | – | – | – | – | Activity (RAW264.7 [16]): 30%
Nc1ccccc1NC(=O)c1ccc(NC(=O)CCCCNC(=O)CNc2cccc3c2C(=O)N(C2CCC(=O)NC2=O)C3=O)cc1 (stereo not given) | – | > 80 | 290 | 620 | 520 | inactive | Active | Activity [17]: Active; Activity [18]: Active; Activity [19]: Active; Activity [20]: inactive
Nc1cccc2c1CN(C1CCC(=O)NC1=O)C2=O (stereo not given) [LENALIDOMIDE] | Toxic | – | – | – | – | – | – | –
Nc1ccccc1NC(=O)c1ccc(NC(=O)CCCCNc2cccc3c2C(=O)N(C2CCC(=O)NC2=O)C3=O)cc1 (stereo not given) | – | > 80 | 420 | 1000 | 1000 | inactive | – | –
Nc1ccccc1NC(=O)c1ccc(NC(=O)CCCNC(=O)CNc2cccc3c2C(=O)N(C2CCC(=O)NC2=O)C3=O)cc1 (stereo not given) | – | > 80 | 320 | 1500 | 560 | inactive | inactive | –
